What was measured:
Neutrophil elastase = biological target: T1, Neutrophil elastase (Homo sapiens, UniProt P08246); assay: Inhibition of human leukocyte elastase
T1 sequence (P08246 whole entry): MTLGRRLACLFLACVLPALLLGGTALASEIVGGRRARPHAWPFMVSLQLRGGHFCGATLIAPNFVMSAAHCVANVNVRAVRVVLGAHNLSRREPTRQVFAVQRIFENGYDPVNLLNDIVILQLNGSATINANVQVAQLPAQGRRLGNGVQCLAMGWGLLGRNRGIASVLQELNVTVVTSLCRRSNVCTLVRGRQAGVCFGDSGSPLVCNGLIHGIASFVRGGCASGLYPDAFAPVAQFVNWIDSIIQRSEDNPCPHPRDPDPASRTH

[1] = Alkaline hydrolysis rate of the compound; format: ADME
How it was run: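 Alkaline hydrolysis rate constants measured at several pH values at 25 °C. Loss of the long-wavelength UV chromophore (λmax typically 300-345 nm) was followed by spectrophotometer.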

[2] = Partition coefficient (logD7.4); format: physicochemical; settings: octanol/water, pH 7.4

Ki (Neutrophil elastase) [nM] | Log kOH- [1] | logD [2] | SMILES
110 | – | – | Cc1cccc2nc(Nc3ccccc3)oc(=O)c12
1200 | – | – | CCOC(=O)C(Cc1ccccc1)Nc1nc2ccccc2c(=O)o1 (configuration not stated)
468 | – | – | CC(C)[C@H](NC(=O)C1CCCN1c1nc2ccccc2c(=O)o1)C(N)=O (some centres not stated)
12 | 0.48 | – | CCc1cccc2nc(N[C@@H](CC(C)C)C(=O)OC)oc(=O)c12
339 | 1.76 | – | CCSc1nc2ccc(N(C)C)cc2c(=O)o1
120 | 0.73 | – | CCc1cccc2nc(C)oc(=O)c12
– | – | 2.4 | CCCNc1nc2ccccc2c(=O)o1
257 | – | – | O=c1oc(SCc2ccccc2)nc2cc3ccccc3cc12
39.8 | – | – | COC(=O)[C@H](CC(C)C)NC(=O)[C@H](CC(C)C)Nc1nc2cc(C)cc(C)c2c(=O)o1
0.115 | 1.31 | – | CCOc1nc2cccc(C)c2c(=O)o1
513 | 3.23 | – | Cc1ccc2nc(C(F)(F)F)oc(=O)c2c1
151 | 1.58 | – | Cc1cccc2nc(CBr)oc(=O)c12
110 | -1.88 | – | CCc1cc(N(C)C)cc2nc(NC(C)C)oc(=O)c12
0.398 | – | – | CCOc1nc2cc(OC)cc(C)c2c(=O)o1
110 | – | – | O=c1oc(C(F)(F)C(F)(F)F)nc2ccccc12
– | -0.08 | – | CCc1cccc2nc(N)oc(=O)c12
2000 | 1.81 | – | CN(C)c1ccc(CNc2nc3ccccc3c(=O)o2)cc1
170 | 1.95 | – | CCSc1nc2ccc(C)cc2c(=O)o1
2880 | – | – | CCCc1nc2ccccc2c(=O)o1
2820 | 1.01 | – | Cc1ccccc1CNc1nc2ccccc2c(=O)o1
178 | – | – | CCCCN(CCCC)c1nc2cccc(CC)c2c(=O)o1
646 | – | 3 | O=c1oc(N2CCCCC2)nc2ccccc12
407 | 0.86 | – | CCCCNc1nc2c(C)cccc2c(=O)o1
219 | 1.38 | – | Cc1cccc2ncoc(=O)c12
14500 | 0.83 | – | COc1cccc2nc(C)oc(=O)c12
64600 | 1.4 | – | CCOC(=O)CNc1nc2ccccc2c(=O)o1
– | 0.96 | 3.8 | CCCCCCNc1nc2ccccc2c(=O)o1

Ki (Neutrophil elastase) [nM] | Log kOH- [1] | logD [2] | SMILES
1000 | 0.85 | – | Cc1nc2cccc(C)c2c(=O)o1
– | 0.41 | – | CCCCNc1nc2cccc(C)c2c(=O)o1
200 | – | – | Cc1cccc2nc(NC3CCCC3)oc(=O)c12
0.0676 | 1.93 | – | CCOc1nc2cccc(CBr)c2c(=O)o1
31600 | 0.03 | – | CCCCCCCCNc1nc2ccccc2c(=O)o1
6.61 | 0.2 | – | Cc1ccc(C)c2c(=O)oc(NC(C)C)nc12
1550 | – | – | Cc1cccc2nc(NCCC(C)C)oc(=O)c12
– | 1.09 | 3.1 | CCCCNc1nc2ccccc2c(=O)o1
1780 | 1.94 | – | O=c1oc(-c2ccco2)nc2ccccc12
240 | – | – | Cc1cccc2nc(NCC(C)(C)C)oc(=O)c12
0.0708 | 0.96 | – | CCOc1nc2cccc(C(C)C)c2c(=O)o1
20.9 | 1.66 | – | CCSc1nc2cc(CC)ccc2c(=O)o1
5500 | -0.99 | – | CCN(CC)c1ccc2c(=O)oc(NC(C)C)nc2c1
21.4 | – | – | CCCOc1cc(CC)c2c(=O)oc(NC(C)C)nc2c1
72.4 | 2.54 | – | CCSc1nc2cc3ccccc3cc2c(=O)o1
12900 | – | – | COc1cc2nc(SCc3c[nH]c4ccccc34)oc(=O)c2cc1OC
372 | – | – | CCN(CC)c1nc2ccccc2c(=O)o1
692 | – | 2.4 | CCNc1ccc2c(=O)oc(NC(C)C)nc2c1
1910 | 0.97 | – | O=c1oc(N2CCCC2)nc2ccccc12
43.7 | 0.92 | – | CCC(C)Nc1nc2ccccc2c(=O)o1 (configuration not stated)
6.46 | 1.91 | – | CCOc1nc2ccccc2c(=O)o1
933 | 0.97 | – | COc1cc2nc(OCc3ccccc3)oc(=O)c2cc1OC
417 | 3.54 | – | COc1cccc2nc(C(F)(F)F)oc(=O)c12
0.0955 | – | – | CCOc1nc2c(C)ccc(C)c2c(=O)o1
4370 | 1.82 | – | O=c1oc(-c2cccc([N+](=O)[O-])c2)nc2ccccc12
10 | – | – | COc1nc2cccc(C)c2c(=O)o1
182 | – | – | COC(=O)[C@@H](NC(=O)[C@H](C)Nc1nc2ccccc2c(=O)o1)C(C)C

From ChEMBL document CHEMBL1125034, “Design and synthesis of 4H-3,1-benzoxazin-4-ones as potent alternate substrate inhibitors of human leukocyte elastase” (J Med Chem, 1990)
